Results: ChEMBL document CHEMBL1127343, “"Glycylcyclines". 3. 9-Aminodoxycyclinecarboxamides” (1994)
Converted amounts (≈) assume the structure as drawn. Where a SMILES comes first, the peptide text is derived from it. The star is where a group is joined. X1 = C[C@H]1c2ccc(N*)c(O)c2C(=O)C2=C(O)[C@]3(O)C(O)=C(C(N)=O)C(=O)[C@@H](N(C)C)C3[C@@H](O)C21

How the values were obtained:
Assay type in all cases: functional
Staphylococcus aureus [1] = assay: In vitro antibacterial activity was measured on gram positive bacteria Staphylococcus aureus UBMS 90-3 sensitive cell lines
Summary of the method: (§1)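 MIC by agar dilution on Mueller-Hinton II agar; inoculum (1–5) × 10^5 CFU/mL; antibiotic range 32–0.004 μg/mL; plates incubated 18 h at 35 °C in forced-air incubator. MIC taken as lowest concentration inhibiting growth. Tetracycline, minocycline and doxycycline run as standards in each assay.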

Escherichia coli [2] = assay: In vitro antibacterial activity was measured on gram negative bacteria Escherichia coli UBMS 90-5 sensitive cell lines; summary of the method: as §1
Escherichia coli [3] = assay: In vitro antibacterial activity was measured on gram negative bacteria Escherichia coli UBMS 90-4 tet-M (ribosomal protection) cell lines
Summary of the method: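 Agar dilution MIC on Mueller-Hinton II agar. Inoculum (1–5) × 10^5 CFU/mL, drug range 32–0.004 μg/mL. Plates incubated 18 h at 35 °C in a forced-air incubator. MIC is the lowest concentration that inhibits growth. The strain panel covered tetracycline-sensitive and -resistant strains. Tetracycline, minocycline and doxycycline were run as standards in each assay.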

Escherichia coli [4] = assay: In vitro antibacterial activity was measured on gram negative bacteria Escherichia coli UBMS 88-1 tet-B(efflux resistance) cell lines
Staphylococcus aureus [5] = assay: In vitro antibacterial activity was measured on gram positive bacteria Staphylococcus aureus smith cell lines; summary of the method: as §1
Staphylococcus aureus [6] = assay: In vitro antibacterial activity was measured on gram positive bacteria Staphylococcus aureus UBMS 90-1 tet-M (ribosomal protection) cell lines; summary of the method: as §1
Staphylococcus aureus [7] = assay: In vitro antibacterial activity was measured on gram positive bacteria Staphylococcus aureus UBMS 88-7 tet-k(efflux resistance) cell lines
Escherichia coli [8] = assay: In vitro antibacterial activity was measured on gram negative bacteria Escherichia coli J3272 tet-C(efflux resistance) cell lines
Escherichia coli [9] = assay: In vitro antibacterial activity was measured on gram negative bacteria Escherichia coli PRP-1 tet-a(efflux resistance) cell lines

Structure (SMILES)	MIC (Staphylococcus aureus [1])	MIC (Escherichia coli [2]) [µg/mL]	MIC (Escherichia coli [3]) [µg/mL]	MIC (Escherichia coli [4]) [µg/mL]	MIC (Staphylococcus aureus [5]) [µg/mL]	MIC (Staphylococcus aureus [6]) [µg/mL]	MIC (Staphylococcus aureus [7]) [µg/mL]	MIC (Escherichia coli [8]) [µg/mL]	MIC (Escherichia coli [9]) [µg/mL]
CC(C)C(=O)Nc1ccc2c(c1O)C(=O)C1=C(O)[C@]3(O)C(O)=C(C(N)=O)C(=O)[C@@H](N(C)C)C3[C@@H](O)C1[C@H]2C (stereo partly drawn)	0.5 µg/mL (≈ 0.944 µM)	> 32	> 32	16 (≈ 30.2 µM)	1 (≈ 1.89 µM)	> 32	–	–	–
CC(C)C[C@H](NC(=O)[C@@H](N)CC(C)C)C(=O)Nc1ccc2c(c1O)C(=O)C1=C(O)[C@]3(O)C(O)=C(C(N)=O)C(=O)[C@@H](N(C)C)C3[C@@H](O)C1[C@H]2C (stereo partly drawn)	4 µg/mL (≈ 5.83 µM)	> 32	> 32	–	8 (≈ 11.7 µM)	4 (≈ 5.83 µM)	32 (≈ 46.7 µM)	–	–
CN(C)c1ccc(O)c2c1CC1C[C@H]3[C@H](N(C)C)C(=O)C(C(N)=O)=C(O)[C@@]3(O)C(=O)C1=C2O (stereo partly drawn)	0.06 µg/mL (≈ 0.131 µM)	1 (≈ 2.19 µM)	> 32	–	0.12 (≈ 0.262 µM)	4 (≈ 8.74 µM)	–	–	–
C[C@H]1c2ccc(NC(=O)[C@@H](N)CCCCN)c(O)c2C(=O)C2=C(O)[C@]3(O)C(O)=C(C(N)=O)C(=O)[C@@H](N(C)C)C3[C@@H](O)C21 (stereo partly drawn)	> 32 µg/mL	> 32	> 32	–	> 32	> 32	16 (≈ 27.2 µM)	–	–
C[C@H]1c2ccc(NC(=O)[C@@H](N)CCC(=O)O)c(O)c2C(=O)C2=C(O)[C@]3(O)C(O)=C(C(N)=O)C(=O)[C@@H](N(C)C)C3[C@@H](O)C21 (stereo partly drawn)	32 µg/mL (≈ 54.4 µM)	> 32	> 32	–	> 32	> 32	–	–	–
C[C@H]1c2ccc(NC(=O)[C@H](Cc3ccccc3)N(C)C)c(O)c2C(=O)C2=C(O)[C@]3(O)C(O)=C(C(N)=O)C(=O)[C@@H](N(C)C)C3[C@@H](O)C21 (stereo partly drawn)	1 µg/mL (≈ 1.58 µM)	32 (≈ 50.4 µM)	16 (≈ 25.2 µM)	–	4 (≈ 6.3 µM)	2 (≈ 3.15 µM)	–	–	–
CC(C)C[C@@H](N)C(=O)Nc1ccc2c(c1O)C(=O)C1=C(O)[C@]3(O)C(O)=C(C(N)=O)C(=O)[C@@H](N(C)C)C3[C@@H](O)C1[C@H]2C (stereo partly drawn)	2 µg/mL (≈ 3.49 µM)	8 (≈ 14 µM)	4 (≈ 6.99 µM)	–	2 (≈ 3.49 µM)	> 32	16 (≈ 27.9 µM)	16 (≈ 27.9 µM)	–
CC(=O)Nc1ccc2c(c1O)C(=O)C1=C(O)[C@]3(O)C(O)=C(C(N)=O)C(=O)[C@@H](N(C)C)C3[C@@H](O)C1[C@H]2C (stereo partly drawn)	0.25 µg cm··-2	8 (≈ 16 µM)	32 (≈ 63.8 µM)	–	0.5 (≈ 0.997 µM)	> 32	–	–	–
C[C@H]1c2ccc(NC(=O)[C@@H](N)Cc3c[nH]c4ccccc34)c(O)c2C(=O)C2=C(O)[C@]3(O)C(O)=C(C(N)=O)C(=O)[C@@H](N(C)C)C3[C@@H](O)C21 (stereo partly drawn)	2 µg/mL (≈ 3.1 µM)	8 (≈ 12.4 µM)	4 (≈ 6.2 µM)	–	1 (≈ 1.55 µM)	4 (≈ 6.2 µM)	16 (≈ 24.8 µM)	32 (≈ 49.6 µM)	16 (≈ 24.8 µM)
C[C@H]1c2ccc(NC(=O)[C@@H](N)CCC(N)=O)c(O)c2C(=O)C2=C(O)[C@]3(O)C(O)=C(C(N)=O)C(=O)[C@@H](N(C)C)C3[C@@H](O)C21 (stereo partly drawn)	1 µg/mL (≈ 1.7 µM)	16 (≈ 27.2 µM)	> 32	–	4 (≈ 6.81 µM)	> 32	32 (≈ 54.5 µM)	–	–
CC(C)C[C@H](NC(=O)CN)C(=O)Nc1ccc2c(c1O)C(=O)C1=C(O)[C@]3(O)C(O)=C(C(N)=O)C(=O)[C@@H](N(C)C)C3[C@@H](O)C1[C@H]2C (stereo partly drawn)	> 32 µg/mL	> 32	> 32	–	16 (≈ 25.4 µM)	> 32	–	–	–
CC(C)C[C@@H](N)C(=O)Nc1ccc2c(c1O)C(=O)C1=C(O)[C@]3(O)C(O)=C(C(N)=O)C(=O)[C@@H](N(C)C)C3CC1C2 (stereo partly drawn)	8 µg/mL (≈ 14.7 µM)	8 (≈ 14.7 µM)	8 (≈ 14.7 µM)	–	8 (≈ 14.7 µM)	16 (≈ 29.5 µM)	–	–	–
CNCC(=O)Nc1ccc2c(c1O)C(=O)C1=C(O)[C@]3(O)C(O)=C(C(N)=O)C(=O)[C@@H](N(C)C)C3[C@@H](O)C1[C@H]2C (stereo partly drawn)	4 µg/mL (≈ 7.54 µM)	8 (≈ 15.1 µM)	4 (≈ 7.54 µM)	–	8 (≈ 15.1 µM)	8 (≈ 15.1 µM)	> 32	> 32	> 32
CCCCNCC(=O)Nc1ccc2c(c1O)C(=O)C1=C(O)[C@]3(O)C(O)=C(C(N)=O)C(=O)[C@@H](N(C)C)C3[C@@H](O)C1[C@H]2C (stereo partly drawn)	0.25 µg/mL (≈ 0.437 µM)	0.5 (≈ 0.873 µM)	1 (≈ 1.75 µM)	–	0.5 (≈ 0.873 µM)	4 (≈ 6.99 µM)	8 (≈ 14 µM)	–	4 (≈ 6.99 µM)
COC(=O)Nc1ccc2c(c1O)C(=O)C1=C(O)[C@]3(O)C(O)=C(C(N)=O)C(=O)[C@@H](N(C)C)C3[C@@H](O)C1[C@H]2C (stereo partly drawn)	0.06 µg/mL (≈ 0.116 µM)	> 32	> 32	–	0.06 (≈ 0.116 µM)	16 (≈ 30.9 µM)	4 (≈ 7.73 µM)	–	–
CCCCCCCCCC(=O)Nc1ccc2c(c1O)C(=O)C1=C(O)[C@]3(O)C(O)=C(C(N)=O)C(=O)[C@@H](N(C)C)C3[C@@H](O)C1[C@H]2C (stereo partly drawn)	16 µg/mL (≈ 26.1 µM)	> 32	> 32	–	> 32	> 32	–	–	–
C[C@H]1c2ccc(NC(=O)CN)c(O)c2C(=O)C2=C(O)[C@]3(O)C(O)=C(C(N)=O)C(=O)[C@@H](N(C)C)C3[C@@H](O)C21 (stereo partly drawn)	4 µg/mL (≈ 7.74 µM)	8 (≈ 15.5 µM)	8 (≈ 15.5 µM)	–	8 (≈ 15.5 µM)	16 (≈ 31 µM)	> 32	> 32	> 32
C[C@H]1c2ccc(NC(=O)CN3CCCCC3)c(O)c2C(=O)C2=C(O)[C@]3(O)C(O)=C(C(N)=O)C(=O)[C@@H](N(C)C)C3[C@@H](O)C21 (stereo partly drawn)	0.12 µg/mL (≈ 0.205 µM)	0.5 (≈ 0.855 µM)	1 (≈ 1.71 µM)	–	0.25 (≈ 0.428 µM)	1 (≈ 1.71 µM)	–	–	2 (≈ 3.42 µM)
C[C@H]1c2cccc(O)c2C(=O)C2=C(O)[C@]3(O)C(O)=C(C(N)=O)C(=O)[C@@H](N(C)C)[C@@H]3[C@@H](O)C21 (stereo partly drawn)	0.12 µg/mL (≈ 0.27 µM)	1 (≈ 2.25 µM)	> 32	32 (≈ 72 µM)	0.12 (≈ 0.27 µM)	8 (≈ 18 µM)	–	16 (≈ 36 µM)	16 (≈ 36 µM)
CC(C)C[C@H](N)C(=O)NCC(=O)Nc1ccc2c(c1O)C(=O)C1=C(O)[C@]3(O)C(O)=C(C(N)=O)C(=O)[C@@H](N(C)C)C3[C@@H](O)C1[C@H]2C (stereo partly drawn)	> 32 µg/mL	> 32	> 32	–	16 (≈ 25.4 µM)	> 32	–	–	–
C[C@H]1c2ccc(NC=O)c(O)c2C(=O)C2=C(O)[C@]3(O)C(O)=C(C(N)=O)C(=O)[C@@H](N(C)C)C3[C@@H](O)C21 (stereo partly drawn)	0.12 µg/mL (≈ 0.246 µM)	2 (≈ 4.1 µM)	> 32	–	0.12 (≈ 0.246 µM)	> 32	–	–	–
C[C@H]1c2ccc(NC(=O)CN3CCCC3)c(O)c2C(=O)C2=C(O)[C@]3(O)C(O)=C(C(N)=O)C(=O)[C@@H](N(C)C)C3[C@@H](O)C21 (stereo partly drawn)	0.25 µg/mL (≈ 0.438 µM)	0.5 (≈ 0.876 µM)	0.25 (≈ 0.438 µM)	–	0.5 (≈ 0.876 µM)	1 (≈ 1.75 µM)	4 (≈ 7.01 µM)	1 (≈ 1.75 µM)	2 (≈ 3.51 µM)
CC(C)C[C@H](NC(=O)[C@H](CC(C)C)NC(=O)[C@H](CC(C)C)NC(=O)[C@@H](N)CC(C)C)C(=O)Nc1ccc2c(c1O)C(=O)C1=C(O)[C@]3(O)C(O)=C(C(N)=O)C(=O)[C@@H](N(C)C)C3[C@@H](O)C1[C@H]2C (stereo partly drawn) (H-LLLL-X1)	32 µg/mL (≈ 35.1 µM)	> 32	> 32	–	16 (≈ 17.5 µM)	> 32	–	–	–
CN(C)[C@@H]1C(O)=C(C(N)=O)C(=O)[C@@]2(O)C(O)=C3C(=O)c4c(O)cccc4C[C@H]3C[C@@H]12 [SANCYCLINE]	0.25 µg/mL (≈ 0.603 µM)	2 (≈ 4.83 µM)	16 (≈ 38.6 µM)	–	0.25 (≈ 0.603 µM)	2 (≈ 4.83 µM)	4 (≈ 9.65 µM)	4 (≈ 9.65 µM)	8 (≈ 19.3 µM)
